According to ChEMBL document CHEMBL1158680, “Chemical constituents and biological activities of the fruit of Zanthoxylum integrifoliolum” (1999):
Activity calls are given as the source filed them. No cut-off for these calls is given here.

Legend:
Aorta [1] = assay: Vasorelaxation activity in rat aorta assessed as inhibition of K+-induced contraction at 1 ug/ml preincubated for 15 mins relative to control; assay type: functional; parameters: scale not given: the % may be the effect or the level left
How it was run: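 Rat aorta preincubated with sample or DMSO (0.1%, control) at 37 °C for 15 min. Contraction then induced by high potassium (K+, 80 mM). Response expressed as percentage of control contraction, given as means ± S.E.M. (n = 3).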

[2] = Antiplatelet activity against rabbit platelets assessed as inhibition of PAF-induced platelet aggregation at 100 ug/ml preincubated for 3 mins by turbidimetric method; assay type: functional, Oryctolagus cuniculus; parameters: scale not given: the % may be the effect or the level left
How it was run: (§1)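 Washed rabbit platelets were preincubated with test sample or 0.5% DMSO vehicle for 3 min at 37 °C. Inducers were thrombin 0.1 U/mL, arachidonic acid 100 μM, collagen 10 μg/mL or PAF 2 nM. Turbidimetric read-out took platelet suspension absorbance as 0% and platelet-free Tyrode's as 100% aggregation, measured at 6 min. Results are mean ± SEM with n per entry.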

Aorta [3] = assay: Vasorelaxation activity in rat aorta assessed as inhibition of K+-induced contraction at 50 ug/ml preincubated for 15 mins relative to control; assay type: functional; parameters: scale not given: the % may be the effect or the level left
How it was run: (§2)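 Rat aorta was preincubated with test sample or 0.1% DMSO vehicle at 37 °C for 15 min. Contraction was then evoked with high K+ (80 mM) or norepinephrine (3 μM). Response is expressed as percent of control contraction, mean ± SEM, n = 3.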

Aorta [4] = assay: Vasorelaxation activity in rat aorta assessed as inhibition of norepinephrine-induced phasic contraction at 50 ug/ml preincubated for 15 mins relative to control; assay type: functional; parameters: scale not given: the % may be the effect or the level left; how it was run: as §2
Aorta [5] = assay: Vasorelaxation activity in rat aorta assessed as inhibition of norepinephrine-induced tonic contraction at 50 ug/ml preincubated for 15 mins relative to control; assay type: functional; parameters: scale not given: the % may be the effect or the level left; how it was run: as §2
[6] = Antiplatelet activity against rabbit platelets assessed as inhibition of thrombin-induced platelet aggregation at 100 ug/ml preincubated for 3 mins by turbidimetric method; assay type: functional, Oryctolagus cuniculus; parameters: scale not given: the % may be the effect or the level left; how it was run: as §1
[7] = (§3) Antiplatelet activity against rabbit platelets assessed as inhibition of arachidonic acid-induced platelet aggregation at 100 ug/ml preincubated for 3 mins by turbidimetric method; assay type: functional, Oryctolagus cuniculus; parameters: scale not given: the % may be the effect or the level left; how it was run: as §1
[8] = (§4) Antiplatelet activity against rabbit platelets assessed as inhibition of collagen-induced platelet aggregation at 100 ug/ml preincubated for 3 mins by turbidimetric method; assay type: functional, Oryctolagus cuniculus; parameters: scale not given: the % may be the effect or the level left; how it was run: as §1
[9] = (§5) Antiplatelet activity against rabbit platelets assessed as inhibition of arachidonic acid-induced platelet aggregation at 50 ug/ml preincubated for 3 mins by turbidimetric method; assay type: functional, Oryctolagus cuniculus; parameters: scale not given: the % may be the effect or the level left; how it was run: as §1
[10] = Antiplatelet activity against rabbit platelets assessed as inhibition of arachidonic acid-induced platelet aggregation at 20 ug/ml preincubated for 3 mins by turbidimetric method; assay type: functional, Oryctolagus cuniculus; parameters: scale not given: the % may be the effect or the level left; how it was run: as §1
[11] = Antiplatelet activity against rabbit platelets assessed as inhibition of arachidonic acid-induced platelet aggregation at 10 ug/ml preincubated for 3 mins by turbidimetric method; assay type: functional, Oryctolagus cuniculus; parameters: scale not given: the % may be the effect or the level left; how it was run: as §1
[12] = Antiplatelet activity against rabbit platelets assessed as inhibition of arachidonic acid-induced platelet aggregation at 5 ug/ml preincubated for 3 mins by turbidimetric method; assay type: functional, Oryctolagus cuniculus; parameters: scale not given: the % may be the effect or the level left
How it was run: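 Washed rabbit platelet suspension preincubated with DMSO (0.5%, control) or sample at 37 °C for 3 min. Arachidonic acid (100 μM) then added. Turbidimetric read-out with platelet suspension as 0% and platelet-free Tyrode's solution as 100% aggregation. Percent aggregation read at 6 min. Means ± S.E.M. (n).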

[13] = Antiplatelet activity against rabbit platelets assessed as inhibition of PAF-induced platelet aggregation at 50 ug/ml preincubated for 3 mins by turbidimetric method; assay type: functional, Oryctolagus cuniculus; parameters: scale not given: the % may be the effect or the level left; how it was run: as §1
[14] = Antiplatelet activity against rabbit platelets assessed as inhibition of PAF-induced platelet aggregation at 20 ug/ml preincubated for 3 mins by turbidimetric method; assay type: functional, Oryctolagus cuniculus; parameters: scale not given: the % may be the effect or the level left; how it was run: as §1
Aorta [15] = assay: Vasorelaxation activity in rat aorta assessed as inhibition of K+-induced contraction at 15 ug/ml preincubated for 15 mins relative to control; assay type: functional; parameters: scale not given: the % may be the effect or the level left; how it was run: as §2
Aorta [16] = assay: Vasorelaxation activity in rat aorta assessed as inhibition of K+-induced contraction at 5 ug/ml preincubated for 15 mins relative to control; assay type: functional; parameters: scale not given: the % may be the effect or the level left; how it was run: as §2
Aorta [17] = assay: Vasorelaxation activity in rat aorta assessed as inhibition of norepinephrine-induced phasic contraction at 15 ug/ml preincubated for 15 mins relative to control; assay type: functional; parameters: scale not given: the % may be the effect or the level left; how it was run: as §2
Aorta [18] = assay: Vasorelaxation activity in rat aorta assessed as inhibition of norepinephrine-induced tonic contraction at 15 ug/ml preincubated for 15 mins relative to control; assay type: functional; parameters: scale not given: the % may be the effect or the level left; how it was run: as §2
[19] = Antiplatelet activity against rabbit platelets assessed as inhibition of thrombin-induced platelet aggregation at 50 ug/ml preincubated for 3 mins by turbidimetric method; assay type: functional, Oryctolagus cuniculus; parameters: scale not given: the % may be the effect or the level left; how it was run: as §1
[20] = Antiplatelet activity against rabbit platelets assessed as inhibition of thrombin-induced platelet aggregation at 20 ug/ml preincubated for 3 mins by turbidimetric method; assay type: functional, Oryctolagus cuniculus; parameters: scale not given: the % may be the effect or the level left; how it was run: as §1
[21] = (§6) Antiplatelet activity against rabbit platelets assessed as inhibition of collagen-induced platelet aggregation at 50 ug/ml preincubated for 3 mins by turbidimetric method; assay type: functional, Oryctolagus cuniculus; parameters: scale not given: the % may be the effect or the level left; how it was run: as §1
[22] = Antiplatelet activity against rabbit platelets assessed as inhibition of collagen-induced platelet aggregation at 20 ug/ml preincubated for 3 mins by turbidimetric method; assay type: functional, Oryctolagus cuniculus; parameters: scale not given: the % may be the effect or the level left; how it was run: as §1
Aorta [23] = assay: Vasorelaxation activity in rat aorta assessed as inhibition of K+-induced contraction at 100 ug/ml preincubated for 15 mins relative to control; assay type: functional; parameters: scale not given: the % may be the effect or the level left; how it was run: as §2
Aorta [24] = assay: Vasorelaxation activity in rat aorta assessed as inhibition of norepinephrine-induced phasic contraction at 100 ug/ml preincubated for 15 mins relative to control; assay type: functional; parameters: scale not given: the % may be the effect or the level left; how it was run: as §2
Aorta [25] = assay: Vasorelaxation activity in rat aorta assessed as inhibition of norepinephrine-induced tonic contraction at 100 ug/ml preincubated for 15 mins relative to control; assay type: functional; parameters: scale not given: the % may be the effect or the level left; how it was run: as §2
Aorta [26] = assay: Vasorelaxation activity in rat aorta assessed as inhibition of K+-induced contraction at 30 ug/ml preincubated for 15 mins relative to control; assay type: functional; parameters: scale not given: the % may be the effect or the level left; how it was run: as §2
Aorta [27] = assay: Vasorelaxation activity in rat aorta assessed as inhibition of norepinephrine-induced phasic contraction at 30 ug/ml preincubated for 15 mins relative to control; assay type: functional; parameters: scale not given: the % may be the effect or the level left; how it was run: as §2
Aorta [28] = assay: Vasorelaxation activity in rat aorta assessed as inhibition of norepinephrine-induced tonic contraction at 30 ug/ml preincubated for 15 mins relative to control; assay type: functional; parameters: scale not given: the % may be the effect or the level left; how it was run: as §2
[29] = Antiplatelet activity against rabbit platelets assessed as inhibition of PAF-induced platelet aggregation at 10 ug/ml preincubated for 3 mins by turbidimetric method; assay type: functional, Oryctolagus cuniculus; parameters: scale not given: the % may be the effect or the level left; how it was run: as §1
Platelet [30] = assay: as §3; assay type: functional; conditions: Oryctolagus cuniculus; how it was run: as §1
Platelet [31] = assay: as §5; assay type: functional; conditions: Oryctolagus cuniculus; how it was run: as §1
Platelet [32] = assay: as §4; assay type: functional; conditions: Oryctolagus cuniculus; how it was run: as §1
Platelet [33] = assay: as §6; assay type: functional; conditions: Oryctolagus cuniculus; how it was run: as §1

COC(=O)C1=C(C)NC(C)=C(C(=O)OC)C1c1ccccc1[N+](=O)[O-] [NIFEDIPINE]
Activity (Aorta [1]): 0%

COc1cc2ccc(=O)oc2cc1O [SCOPOLETIN]
Activity [2]: 78.2%
Activity (Aorta [3]): 88.4%
Activity (Aorta [4]): 91.9%
Activity (Aorta [5]): 81.6%
Activity [6]: 89.8%
Activity [7]: 80.5%
Activity [8]: 80.9%

CC/C=C/C/C=C\CC/C=C/C=C/C(=O)NCC(C)(C)O
Activity [2]: 38.4%
Activity [6]: 89.2%
Activity [7]: 0%
Activity [9]: 0%
Activity [10]: 4%
Activity [11]: 27.8%
Activity [12]: 46.2%
Activity [8]: 0%

CCCCCCC(=O)CC/C=C/C=C/C(=O)NCC(C)C [LANYUAMIDE I]
Activity [2]: 0%
Activity [13]: 20%
Activity [14]: 76%
Activity (Aorta [3]): 28.6%
Activity (Aorta [15]): 47.6%
Activity (Aorta [16]): 82%
Activity (Aorta [4]): 77.1%
Activity (Aorta [17]): 100%
Activity (Aorta [5]): 45.5%
Activity (Aorta [18]): 77.1%
Activity [6]: 8.9%
Activity [19]: 75.7%
Activity [20]: 80.4%
Activity [7]: 0%
Activity [9]: 0%
Activity [10]: 15.6%
Activity [8]: 0%
Activity [21]: 0%
Activity [22]: 2.7%

COc1ccc(-c2oc3c(OC)c(OC)cc(O)c3c(=O)c2O)cc1 [TAMBULIN]
Activity [2]: 78.6%
Activity (Aorta [23]): 104.7%
Activity (Aorta [24]): 100.2%
Activity (Aorta [25]): 98.6%
Activity [6]: 81.1%
Activity [7]: 73.3%
Activity [8]: 64.9%

COc1ccc(-c2oc3c(OC)c(O)cc(O)c3c(=O)c2O)cc1 [PRUDOMESTIN]
Activity [2]: 73.3%
Activity (Aorta [23]): 36.7%
Activity (Aorta [26]): 83.4%
Activity (Aorta [24]): 20%
Activity (Aorta [27]): 100.6%
Activity (Aorta [25]): 46.7%
Activity (Aorta [28]): 97.8%
Activity [6]: 87.5%
Activity [7]: 0%
Activity [10]: 0%
Activity [11]: 64.5%
Activity [8]: 58.1%

COc1ccc(-c2oc3c(OC)c(OC)cc(OC(C)=O)c3c(=O)c2OC(C)=O)cc1
Activity [2]: 0%
Activity [13]: 46.7%
Activity [14]: 71.2%
Activity [29]: 78%
Activity (Aorta [3]): 25.3%
Activity (Aorta [15]): 57.1%
Activity (Aorta [16]): 84.8%
Activity (Aorta [4]): 74.6%
Activity (Aorta [17]): 94.6%
Activity (Aorta [5]): 58.7%
Activity (Aorta [18]): 86.3%
Activity [6]: 88.5%
Activity [7]: 0%
Activity [10]: 0%
Activity [11]: 29%
Activity [12]: 51.1%
Activity [8]: 5.1%

CCCCCCCCC/C=C/C=C/C(=O)NCC(C)(C)O [TETRAHYDROBUNGEANOOL]
Activity [2]: 6.7%
Activity [13]: 82.7%
Activity [6]: 74%
Activity [7]: 0%
Activity [9]: 58.3%
Activity [8]: 0%

CC/C=C\C/C=C\CC/C=C/C=C/C(=O)NCC(C)(C)O
Activity [2]: 38.4%
Activity [6]: 89.2%
Activity [7]: 0%
Activity [9]: 0%
Activity [10]: 4%
Activity [11]: 27.8%
Activity [12]: 46.2%
Activity [8]: 0%

COc1ccc2c(c1OC)CN1CCc3cc4c(cc3[C@@H]1C2)OCO4 [CANADINE]
Activity [2]: 54.7%
Activity (Aorta [3]): 13.6%
Activity (Aorta [15]): 49.8%
Activity (Aorta [16]): 82.8%
Activity (Aorta [4]): 11.2%
Activity (Aorta [17]): 79.1%
Activity (Aorta [5]): 25.6%
Activity (Aorta [18]): 70%
Activity [6]: 91.2%
Activity [7]: 45.8%
Activity [8]: 76.4%

c1cc2c(cc1[C@H]1OC[C@H]3[C@@H]1CO[C@@H]3c1ccc3c(c1)OCO3)OCO2 [SESAMIN]
Activity [14]: 83.7%
Activity [20]: 87.8%
Activity (Platelet [30]): inactive
Activity (Platelet [31]): inactive
Activity [10]: 82.3%
Activity (Platelet [32]): inactive
Activity (Platelet [33]): inactive
Activity [22]: 83.2%

CC(=O)Oc1ccccc1C(=O)O [ASPIRIN]
Activity [13]: 90.1%
Activity [19]: 92.1%
Activity [9]: 0%
Activity [10]: 42.7%
Activity [11]: 90.2%
Activity [21]: 87.1%

CCCCCCCCCCCC(C)=O [2-TRIDECANONE]
Activity [10]: 63.5%
Activity (Platelet [32]): inactive
Activity (Platelet [33]): inactive

O=c1ccc2nccc3c4ccccc4n1c23 [CANTHIN-6-ONE]
Activity [2]: 36.4%
Activity [6]: 85.3%
Activity [7]: 4.2%
Activity [9]: 57.3%
Activity [8]: 7.9%

CC(=O)[C@H]1CC[C@H]2[C@@H]3CC=C4C[C@@H](O)CC[C@]4(C)[C@H]3CC[C@]12C [PREGNENOLONE]
Activity [2]: 77%
Activity (Aorta [3]): 93.6%
Activity (Aorta [4]): 114.1%
Activity (Aorta [5]): 102.6%
Activity [6]: 91.8%
Activity [7]: 86.5%
Activity [8]: 84.7%
